Laboratory results from ChEMBL document CHEMBL1150770, “Design, synthesis and biological evaluation of bis(hydroxyphenyl) azoles as potent and selective non-steroidal inhibitors of 17beta-hydroxysteroid dehydrogenase type 1 (17beta-HSD1) for the treatment of estrogen-dependent diseases” (Bioorg Med Chem, 2008).
The source made the active and inactive calls. No cut-off for these calls is given here.

Assays:
[1] = target: T1, 17-beta-hydroxysteroid dehydrogenase type 1 (Homo sapiens, UniProt P14061); test: Inhibition of human placental 17beta-HSD1 using estrone substrate
T1 sequence (P14061 whole entry): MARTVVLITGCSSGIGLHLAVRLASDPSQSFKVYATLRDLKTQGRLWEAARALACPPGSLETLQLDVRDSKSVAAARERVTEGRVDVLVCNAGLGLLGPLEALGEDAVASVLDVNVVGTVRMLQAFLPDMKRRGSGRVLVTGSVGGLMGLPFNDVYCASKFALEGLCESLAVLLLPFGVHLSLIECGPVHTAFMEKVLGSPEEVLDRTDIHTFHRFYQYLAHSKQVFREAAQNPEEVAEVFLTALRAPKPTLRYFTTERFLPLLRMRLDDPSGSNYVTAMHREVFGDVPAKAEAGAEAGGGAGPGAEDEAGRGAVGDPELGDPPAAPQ
Outline: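 Cytosolic fraction of human placenta incubated at 37 °C with NADH (500 µM) and inhibitor in 50 mM phosphate buffer, 20% glycerol, 1 mM EDTA, DMSO 1% final. Started with unlabelled plus [3H]-E1 (500 nM final); stopped after 10 min with HgCl2, extracted into diethylether. E1/E2 separated by HPLC with radio detection.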

[2] = target: T2, 17-beta-hydroxysteroid dehydrogenase type 2 (Homo sapiens, UniProt P37059); test: Inhibition of human placental 17beta-HSD2 using 17-beta-estradiol substrate
T2 sequence (P37059 whole entry): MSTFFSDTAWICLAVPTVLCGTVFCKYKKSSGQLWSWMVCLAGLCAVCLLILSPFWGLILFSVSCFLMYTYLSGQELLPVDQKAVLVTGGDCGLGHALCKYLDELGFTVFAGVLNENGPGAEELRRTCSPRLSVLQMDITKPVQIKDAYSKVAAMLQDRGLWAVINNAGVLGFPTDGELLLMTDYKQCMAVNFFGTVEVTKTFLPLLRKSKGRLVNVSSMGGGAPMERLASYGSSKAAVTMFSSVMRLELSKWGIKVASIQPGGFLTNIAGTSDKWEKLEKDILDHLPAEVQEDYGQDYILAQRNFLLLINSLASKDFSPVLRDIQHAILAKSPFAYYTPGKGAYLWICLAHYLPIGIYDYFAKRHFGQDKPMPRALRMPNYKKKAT
Outline: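 Human placental microsomal fraction incubated 20 min at 37 °C with NAD+ (1500 µM), test compound and unlabelled plus [3H]-E2 (500 nM final). Extraction and HPLC with radio detection as for 17β-HSD1. Conversion = AUC(E1)/[AUC(E1)+AUC(E2)] × 100.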

Homo sapiens = species on record: Homo sapiens; test: Selectivity ratio of IC50 for human 17beta-HSD2 to IC50 for human 17beta-HSD1
Outline: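 Selectivity factor computed as IC50 for placental microsomal 17β-HSD2 (E2 500 nM, NAD+ 1500 µM) divided by IC50 for placental cytosolic 17β-HSD1 (E1 500 nM, NADH 500 µM).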

[3] = target: T3, Estrogen receptor (Homo sapiens) (UniProt P03372); test: Displacement of [2,4,6,7-3H]17beta-estradiol from human recombinant ERalpha receptor relative to 17-beta-estradiol
T3 sequence (whole entry): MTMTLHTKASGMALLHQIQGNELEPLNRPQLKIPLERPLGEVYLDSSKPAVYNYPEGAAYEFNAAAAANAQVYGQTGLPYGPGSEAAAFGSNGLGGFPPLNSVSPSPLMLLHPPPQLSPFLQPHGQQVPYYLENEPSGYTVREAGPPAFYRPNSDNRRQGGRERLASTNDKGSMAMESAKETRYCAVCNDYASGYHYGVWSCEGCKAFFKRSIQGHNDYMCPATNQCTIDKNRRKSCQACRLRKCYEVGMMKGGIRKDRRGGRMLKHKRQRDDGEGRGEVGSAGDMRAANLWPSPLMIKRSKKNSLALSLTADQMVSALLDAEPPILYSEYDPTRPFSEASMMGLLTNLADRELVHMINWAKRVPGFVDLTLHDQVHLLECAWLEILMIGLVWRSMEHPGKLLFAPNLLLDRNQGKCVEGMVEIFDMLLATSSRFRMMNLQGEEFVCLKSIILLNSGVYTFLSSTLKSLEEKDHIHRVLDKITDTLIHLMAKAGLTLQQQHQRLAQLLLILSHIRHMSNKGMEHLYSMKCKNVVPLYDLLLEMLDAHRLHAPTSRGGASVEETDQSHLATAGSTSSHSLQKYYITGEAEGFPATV
Outline: (§1)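 ERα or ERβ (0.25 pmol) incubated with [2,4,6,7-3H]-E2 (10 nM) and test compound, 1 h, room temperature, 5% DMSO final. Non-specific binding with diethylstilbestrol (10 µM). Bound complexes captured on hydroxyapatite, washed, resuspended in ethanol and counted by liquid scintillation. RBA derived from inhibitor and E2 concentrations displacing 50% of bound labelled E2.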

[4] = target: Estrogen receptor beta (Homo sapiens) (UniProt Q92731); test: Displacement of [2,4,6,7-3H]17beta-estradiol from human recombinant ERbeta receptor relative to 17-beta-estradiol; outline: as §1
T47D = test: Estrogenic effect in human T47D cells assessed as stimulation of cell proliferation at 100 nM by MTT assay; type: functional, cell-based
Outline: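 T-47D cells grown 48 h in phenol red-free RPMI 1640 with 5% DCC-FCS, then treated with compound at 100 nM final (ethanol 1% final). E2 0.1 nM as positive control, ethanol as negative control. Medium and additives renewed every 2–3 days; after 8 days MTT reduction read at 590 nm. Stimulation = (proliferation relative to control set at 1, minus 1) × 100%.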

[5] = target: T1, 17-beta-hydroxysteroid dehydrogenase type 1; test: Inhibition of 17-beta-HSD1-mediated 17-beta-estradiol formation in human T47D cells; type: cell-based
Outline: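 T47D cells, which express both 17β-HSD1 and 17β-HSD2, were kept in RPMI 1640 with 10% FCS at 37 °C, 5% CO₂. They were seeded in DMEM with FCS, then after 24 h switched to serum-free DMEM. Test compound was added in DMSO (1% final) and pre-incubated 30 min. Unlabelled plus [³H]-E1 (50 nM final) was added for 2.5 h. Steroids were extracted with ether, and E2 formed was quantified by HPLC with radiodetection.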

[6] = Apparent permeability across human Caco-2 cells; type: ADME, cell-based
Outline: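 Caco-2 monolayers cultured 10 days at higher seeding density; cassette dosing with four reference compounds; donor concentration 50 µM in 0.2 M MES pH 6.5 with 1% ethanol or DMSO. Acceptor sampled at 0, 60, 120, 180 min, donor at 0 and 180 min; LC/MS/MS analysis; triplicate runs; monolayer integrity by TEER and lucifer yellow.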

Sequence of Estrogen receptor beta (Homo sapiens) (Q92731 whole entry): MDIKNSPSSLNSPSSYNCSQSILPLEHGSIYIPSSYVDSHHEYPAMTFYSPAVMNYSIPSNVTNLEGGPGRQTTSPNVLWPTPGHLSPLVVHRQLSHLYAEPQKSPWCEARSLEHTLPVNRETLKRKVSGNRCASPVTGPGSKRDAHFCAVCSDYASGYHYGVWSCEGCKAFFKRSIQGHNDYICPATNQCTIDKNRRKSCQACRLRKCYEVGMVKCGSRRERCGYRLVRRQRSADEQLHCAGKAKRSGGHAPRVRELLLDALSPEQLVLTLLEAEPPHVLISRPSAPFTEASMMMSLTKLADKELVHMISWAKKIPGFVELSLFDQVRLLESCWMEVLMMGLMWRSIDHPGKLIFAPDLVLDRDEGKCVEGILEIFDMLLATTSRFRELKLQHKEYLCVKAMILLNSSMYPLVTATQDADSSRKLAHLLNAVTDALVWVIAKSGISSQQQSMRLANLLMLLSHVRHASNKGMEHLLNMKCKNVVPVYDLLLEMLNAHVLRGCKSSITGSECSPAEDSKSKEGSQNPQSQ

SMILES | IC50 [1] | IC50 [2] | Ratio IC50 (Homo sapiens) | RBA [3] | RBA [4] | IC50 [5] | Papp [6] | Activity (T47D)
Oc1ccc(-n2cc(-c3cccc(O)c3)nn2)cc1 | 1320 nM | 8120 nM | 6 | < 0.01% | < 0.01% | – | – | –
Oc1ccc(-c2coc(-c3cccc(O)c3)n2)cc1 | 1850 nM | 250 nM | 0.1 | 0.01% | 0.01% | – | – | –
Oc1ccc(-c2cc(-c3cccc(O)c3)on2)cc1 | 1610 nM | 270 nM | 0.2 | 0.01% | < 0.01% | – | – | –

Compounds with a lower IC50 [1], results first:

IC50 [1] | IC50 [2] | Ratio IC50 (Homo sapiens) | RBA [3] | RBA [4] | IC50 [5] | Papp [6] | SMILES | Activity (T47D)
840 nM | 7280 nM | 9 | 0.01% | 0.01% | – | – | Oc1ccc(-c2cn(-c3cccc(O)c3)nn2)cc1 | –
310 nM | 17500 nM | 56 | 0.01% | 0.5% | 380 nM | 7.9 ×10⁻⁶ cm/s | Oc1ccc(-c2cnc(-c3cccc(O)c3)o2)cc1 | inactive
